Measured values published in ChEMBL document CHEMBL1135440, “(+)-Dinapsoline: an efficient synthesis and pharmacological profile of a novel dopamine agonist” (J Med Chem, 2002).

What was measured:
Rattus norvegicus [1] = assay: In vivo number of rotations at a dose of 0.2 mg/kg administered subcutaneously to Sprague-Dawley rats; assay type: functional; details: route subcutaneous
Method in brief: (§1)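 Sprague-Dawley rats with unilateral 6-OHDA lesions of medial forebrain bundle, prescreened for rotation to amphetamine (5 mg/kg: 800 rotations/3 h) and apomorphine (0.2 mg/kg: 100 rotations/1 h). Subcutaneous dosing; rotations counted over 10 h, mean ± sem, n 5–10 per group. Each rat received four treatments, weekly, counterbalanced order.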

Rattus norvegicus [2] = assay: In vivo number of rotations at a dose of 2 mg/kg administered subcutaneously to Sprague-Dawley rats; assay type: functional; details: route subcutaneous; method in brief: as §1
SK-N-MC [3] = assay: In vitro adenylate cyclase response in neuroblastoma cell line SK-N-MC; assay type: functional, cell-based; details: Homo sapiens
Method in brief: (§2)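 SK-N-MC human neuroblastoma cells with endogenous D1 receptor, seeded at 10⁵ cells/mL 1 day before assay (37 °C, 5% CO₂). Cells exposed to varying compound concentrations in assay buffer with 1 mM IBMX, 10 min at 37 °C; stopped with 0.1 N HCl; cAMP measured by radioimmunoassay; dose-response curves fitted by nonlinear regression.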

[4] = In vitro intrinsic activity which is the ratio of the cyclase response of compound relative to that of dopamine; assay type: functional
Method in brief: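 cAMP accumulation in SK-N-MC cells (endogenous D1), varying compound concentrations with 1 mM IBMX, 10 min at 37 °C, cAMP by radioimmunoassay, nonlinear curve fitting. Intrinsic activity taken as ratio of compound maximal cyclase response to that of dopamine.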

SK-N-MC [5] = assay: In vitro adenylate cyclase response in neuroblastoma cell line; assay type: functional, cell-based; details: Homo sapiens; method in brief: as §2

Row | SMILES | Rotations/10 h (Rattus norvegicus [1]) | Rotations/10 h (Rattus norvegicus [2]) | EC50 (SK-N-MC [3]) [nM] | Intrinsic activity [4] | EC50 (SK-N-MC [5]) [nM]
1 | Oc1ccc2c(c1O)Cc1cccc3c1C2CNC3 (racemic) | 1900 | 4800 | 190 | 1.2 | 
2 | Oc1ccc2c(c1O)Cc1cccc3c1[C@H]2CNC3 | 4100 | 7000 |  | 1 | 220
3 | CCCc1cc2c(s1)CN[C@@H]1CCc3cc(O)c(O)cc3[C@@H]21 [A-86929] | 1100 | 4200 |  |  | 
4 | Oc1ccc2c(c1O)Cc1cccc3c1[C@@H]2CNC3 | 8 | 7 |  |  | > 10000
